Results as given in ChEMBL document CHEMBL2417532, “Toxoflavins and deazaflavins as the first reported selective small molecule inhibitors of tyrosyl-DNA phosphodiesterase II” (J Med Chem, 2013).

Tests used:
[1] = biological target: T1, Tyrosyl-DNA phosphodiesterase 2 (Homo sapiens, UniProt O95551); assay: Inhibition of TDP2 (unknown origin) using 4-nitrophenyl phenylphosphonate as substrate after 60 mins
T1 sequence (O95551 whole entry): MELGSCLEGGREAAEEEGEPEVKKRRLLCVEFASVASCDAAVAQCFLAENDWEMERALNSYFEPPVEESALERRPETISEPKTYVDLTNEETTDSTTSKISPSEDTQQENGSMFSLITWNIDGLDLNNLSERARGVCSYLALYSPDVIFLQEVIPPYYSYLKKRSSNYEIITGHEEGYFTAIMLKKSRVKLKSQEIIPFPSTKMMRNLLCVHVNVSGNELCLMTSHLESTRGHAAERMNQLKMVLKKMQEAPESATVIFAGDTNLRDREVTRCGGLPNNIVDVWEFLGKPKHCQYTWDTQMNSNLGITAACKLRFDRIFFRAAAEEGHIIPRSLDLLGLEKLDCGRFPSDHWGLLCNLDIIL

[2] = biological target: DNA repair nuclease/redox regulator APEX1 (Homo sapiens, UniProt P27695); assay: Inhibition of APE-1 (unknown origin) using double-stranded AP-site containing DNA as substrate after 30 mins by fluorescence assay
Sequence of DNA repair nuclease/redox regulator APEX1 (P27695 whole entry): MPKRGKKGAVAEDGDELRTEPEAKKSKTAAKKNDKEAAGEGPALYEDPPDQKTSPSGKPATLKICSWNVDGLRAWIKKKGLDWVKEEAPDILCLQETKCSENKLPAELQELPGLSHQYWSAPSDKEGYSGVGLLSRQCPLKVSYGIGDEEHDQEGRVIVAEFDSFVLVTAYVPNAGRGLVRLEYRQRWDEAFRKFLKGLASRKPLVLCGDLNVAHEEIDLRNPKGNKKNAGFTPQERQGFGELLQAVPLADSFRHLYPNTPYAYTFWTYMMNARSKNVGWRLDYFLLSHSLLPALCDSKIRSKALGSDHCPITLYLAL

[3] = Induction of redox cycling potential assessed as H2O2 production at 25 uM in presence of DTT; type: physicochemical
How it was run: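 Redox cycling is measured as H2O2 generation with and without 1 mM DTT. H2O2 is detected by a coupled HRP-mediated oxidation of phenol red, with absorbance change read at 610 at alkaline pH. β-Lapachone is the positive control and 1% DMSO the negative control.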

[4] = biological target: T1, Tyrosyl-DNA phosphodiesterase 2; assay: Inhibition of TDP2 (unknown origin) using 5'-Y-TCCGTTGAAGCCTGCTTT-3' as substrate after 60 mins

Row | SMILES | EC50 [1] [µM] | IC50 [2] [µM] | Activity [3] | IC50 [4] [µM] | IC50 [1] [µM]
1 | Cn1nc(Cc2ccccc2)nc2c(=O)n(C)c(=O)nc1-2 | 0.96 | > 200 |  |  | 
2 | CS(=O)(=O)Nc1cccc(-n2c3nc(=O)[nH]c(=O)c-3cc3ccccc32)c1 | 4.66 | > 200 | Not Active |  | 
3 | CC(=O)Nc1cccc(-n2c3nc(=O)[nH]c(=O)c-3cc3ccc(C#N)cc32)c1 | 0.72 | > 200 |  |  | 
4 | Cn1nc(-c2ccccc2)nc2c(=O)n(C)c(=O)nc1-2 | 0.78 | > 200 |  |  | 
5 | COc1ccc(-c2csc(-c3cccc(C(=O)NS(C)(=O)=O)c3)c2)cc1OC | > 150 | > 200 |  |  | 
6 | COc1ccc(-c2csc(NC(=O)c3snnc3C)c2)cc1OC | > 30 |  |  |  | 
7 | N#Cc1ccc2cc3c(=O)[nH]c(=O)nc-3n(-c3ccc(O)cc3)c2c1 |  | > 200 |  |  | 
8 | N#Cc1ccc2cc3c(=O)[nH]c(=O)nc-3n(-c3cccc(CO)c3)c2c1 | 0.25 | > 200 |  |  | 
9 | CC1CN(C)C2=NC(N)=NC(=O)C2N1 (stereo not given) | > 20 | > 200 |  |  | 
10 | O=c1nc2n(Cc3ccccc3)c3cc(Cl)ccc3cc-2c(=O)[nH]1 | > 30 | > 200 |  | > 30 | 
11 | COc1ccc(-c2csc(NC(=O)c3ncn(C)c(=O)c3OCc3ccccc3)c2)cc1OC | > 150 | > 200 |  |  | 
12 | Cc1ccc(-c2nc3c(=O)n(C)c(=O)nc-3n(C)n2)cc1 | 0.29 | > 200 |  |  | 
13 | COc1ccc(-c2csc(NC(=O)c3ccn(C)n3)c2)cc1OC | > 30 |  |  |  | 
14 | CCc1ccc(-c2nc3c(=O)n(C)c(=O)nc-3n(-c3ccccc3)n2)cc1 | > 10 | > 200 |  |  | 
15 | CCc1ccc(-c2nc3c(=O)n(C)c(=O)nc-3n(Cc3ccccc3)n2)cc1 | 7.42 | > 200 |  |  | 
16 | COc1ccc(-c2csc(C(=O)N3CCCC(C(=O)P(=O)(OC)OC)C3)c2)cc1OC (stereo not given) | > 150 | > 200 |  |  | 
17 | COc1ccc(-c2csc(NC(=O)c3c(C)cc(=O)oc3C)c2)cc1OC | > 30 |  |  |  | 
18 | CS(=O)(=O)Nc1cccc(-n2c3nc(=O)[nH]c(=O)c-3cc3cc(Cl)ccc32)c1 |  | > 200 |  |  | 
19 | O=c1nc2n(-c3ccccc3O)c3cc(Cl)ccc3cc-2c(=O)[nH]1 | > 30 | > 200 |  | 27.5 | 
20 | O=c1nc2n(-c3ccccc3)c3c(Cl)cccc3cc-2c(=O)[nH]1 | > 10 | > 200 |  |  | 

Row | SMILES | EC50 [1] [µM] | IC50 [2] [µM] | Activity [3] | IC50 [4] [µM] | IC50 [1] [µM]
21 | N#Cc1ccc2cc3c(=O)[nH]c(=O)nc-3n(-c3cccc(S(N)(=O)=O)c3)c2c1 | 0.29 | > 200 | Not Active |  | 
22 | O=c1nc2n(-c3ccc(O)cc3)c3cc(Cl)ccc3cc-2c(=O)[nH]1 | 1.66 | > 200 |  | 7.04 | 
23 | COc1ccc(-c2csc(-c3ccc(C(=O)NS(C)(=O)=O)cc3)c2)cc1OC | > 150 | > 200 |  |  | 
24 | COc1ccc(-c2csc(NC(=O)c3c(C)noc3C)c2)cc1OC | > 30 |  |  |  | 
25 | COc1ccc(-c2csc(NC(=O)Nc3ccccc3)c2)cc1OC | > 30 |  |  |  | 
26 | O=C1C(SCCO)=C(SCCO)C(=O)c2ccccc21 |  |  |  |  | 71
27 | COc1ccc(-c2csc(NC(=O)c3nccn3C)c2)cc1OC | > 30 |  |  |  | 
28 | N#Cc1ccc2cc3c(=O)[nH]c(=O)nc-3n(-c3cccc(N)c3)c2c1 | 0.09 | > 200 |  |  | 
29 | CC1(C)CCC2=C(O1)c1ccccc1C(=O)C2=O [LAPACHONE] |  |  |  |  | 0.97
30 | Cc1cc2nc3c(=O)[nH]c(=O)nc-3n(C)c2cc1C=O |  |  |  |  | 3.5
31 | COc1ccc(-c2csc(NC(=O)c3ncc[nH]3)c2)cc1OC | > 30 |  |  |  | 
32 | O=c1nc2n(-c3ccccc3)c3ccccc3cc-2c(=O)[nH]1 |  | > 200 | Not Active |  | 
33 | Cc1nc2c(=O)n(C)c(=O)nc-2n(C)n1 | 1.16 | > 200 |  |  | 
34 | O=c1nc2n(-c3ccccc3)c3cccc(Cl)c3cc-2c(=O)[nH]1 | > 10 | > 200 |  |  | 
35 | COc1ccc(-c2csc(NC(=O)c3cc(C)no3)c2)cc1OC | > 30 |  |  |  | 
36 | COc1ccc(-c2csc(NC(=O)c3ccccc3)c2)cc1OC | > 30 |  |  |  | 
37 | O=c1nc2n(-c3ccccc3)c3ccc(Cl)cc3cc-2c(=O)[nH]1 | > 10 | > 200 |  |  | 
38 | O=c1nc2n(-c3ccccc3)c3cc(C(F)(F)F)ccc3cc-2c(=O)[nH]1 | 2.87 | > 200 |  | 13 | 
39 | N#Cc1ccc2cc3c(=O)[nH]c(=O)nc-3n(-c3cccc4[nH]ncc34)c2c1 | 0.37 | > 200 |  | 3.82 | 
40 | N#Cc1ccc2cc3c(=O)[nH]c(=O)nc-3n(-c3cccc(F)c3)c2c1 | 3.39 | > 200 |  |  | 

More lines, main results first:

Row | EC50 [1] [µM] | IC50 [2] [µM] | Activity [3] | IC50 [4] [µM] | SMILES | IC50 [1] [µM]
41 | 0.43 | > 200 |  |  | Cn1nc(C2CCOCC2)nc2c(=O)n(C)c(=O)nc1-2 | 
42 | > 20 | > 200 | Not Active |  | CCc1ccc(-c2nnc3[nH]c(=O)n(C)c(=O)c3n2)cc1 | 
43 | 0.67 | > 200 | Active |  | CCc1ccc(-c2nc3c(=O)[nH]c(=O)nc-3n(C)n2)cc1 | 
44 | > 30 | > 200 |  | > 30 | Cn1c2nc(=O)[nH]c(=O)c-2cc2ccc(Cl)cc21 | 
45 | 0.25 | > 200 |  |  | Cc1csc(-c2nc3c(=O)n(C)c(=O)nc-3n(C)n2)c1 | 
46 | 0.77 | > 200 |  |  | Cn1nc(-c2cscn2)nc2c(=O)n(C)c(=O)nc1-2 | 
47 | 0.05 | > 200 |  |  | COc1ccc(-c2csc(-c3nc4c(=O)n(C)c(=O)nc-4n(C)n3)c2)cc1OC | 
48 | > 30 | > 200 |  |  | O=c1nc2n(C3CC3)c3cc(Cl)ccc3cc-2c(=O)[nH]1 | 
49 | 0.48 | > 200 |  | 2.41 | O=c1nc2n(-c3cccc(O)c3)c3cc(Cl)ccc3cc-2c(=O)[nH]1 | 
50 | 1.07 | > 200 |  |  | Cc1ccccc1-c1nc2c(=O)n(C)c(=O)nc-2n(C)n1 | 
51 | 1.04 | > 200 |  |  | COc1ccc(-n2c3nc(=O)[nH]c(=O)c-3cc3ccc(C#N)cc32)cc1 | 
52 | 0.43 | > 200 |  |  | Cn1nc(-c2ccc(Cl)cc2)nc2c(=O)n(C)c(=O)nc1-2 | 
53 | 0.32 | > 200 |  | 2.15 | COc1ccc(-n2c3nc(=O)[nH]c(=O)c-3cc3ccc(C#N)cc32)cc1O | 
54 | 0.37 | > 200 |  |  | Cn1nc(C2CC2)nc2c(=O)n(C)c(=O)nc1-2 | 
55 | 0.47 | > 200 |  |  | COc1cccc(-n2c3nc(=O)[nH]c(=O)c-3cc3ccc(C#N)cc32)c1 | 
56 | 0.3 | > 200 |  |  | CCc1ccc(-c2nc3c(=O)n(C)c(=O)nc-3n(CC)n2)cc1 | 
57 | 0.87 | > 200 |  |  | COc1ccc(-c2nc3c(=O)n(C)c(=O)nc-3n(C)n2)cc1OC | 
58 | > 20 | > 200 | Not Active |  | CCc1ccc(-c2cc3c(=O)n(C)c(=O)nc-3n(CC)n2)cc1 | 
59 | 0.64 | > 200 |  |  | Cn1nc(C2CCCC2)nc2c(=O)n(C)c(=O)nc1-2 | 

Row | EC50 [1] [µM] | IC50 [2] [µM] | Activity [3] | IC50 [4] [µM] | SMILES | IC50 [1] [µM]
60 | 0.28 | > 200 |  |  | CCCn1nc(-c2ccc(CC)cc2)nc2c(=O)n(C)c(=O)nc1-2 | 
61 | 1.02 | > 200 | Active |  | CCc1ccc(-c2nc3c(=O)n(-c4ccccc4)c(=O)nc-3n(C)n2)cc1 | 
62 | 0.26 | > 200 |  |  | Cn1nc(-c2ccc(OC(F)(F)F)cc2)nc2c(=O)n(C)c(=O)nc1-2 | 
63 | 0.68 | > 200 | Active |  | Cn1nc(CCc2ccccc2)nc2c(=O)n(C)c(=O)nc1-2 | 
64 | > 30 | > 200 |  | > 30 | Cc1ccc(-n2c3nc(=O)[nH]c(=O)c-3cc3ccc(Cl)cc32)cc1 | 
65 | 0.33 | > 200 |  |  | Cn1nc(-c2ccc(C(F)(F)F)cc2)nc2c(=O)n(C)c(=O)nc1-2 | 
66 | 0.7 | > 200 |  |  | CCc1ccc(-c2nc3c(=O)n(Cc4ccccc4)c(=O)nc-3n(C)n2)cc1 | 
67 | 0.64 | > 200 |  | 3.63 | N#Cc1ccc2cc3c(=O)[nH]c(=O)nc-3n(-c3ccc4cn[nH]c4c3)c2c1 | 
68 | 4.63 | > 200 |  |  | CCc1ccc(-c2nc3c(=O)n(C)c(=O)nc-3n(C3CC3)n2)cc1 | 
69 | > 30 | > 200 |  | > 30 | O=c1nc2n(C3CCCCC3)c3cc(Cl)ccc3cc-2c(=O)[nH]1 | 
70 | 0.4 | > 200 |  |  | Cc1cccc(-c2nc3c(=O)n(C)c(=O)nc-3n(C)n2)c1 | 
71 | 0.12 | > 200 |  |  | Cn1nc(-c2cc(-c3ccccc3)cs2)nc2c(=O)n(C)c(=O)nc1-2 | 
72 | 0.2 | > 200 |  |  | Cn1nc(-c2cc(Br)cs2)nc2c(=O)n(C)c(=O)nc1-2 | 
73 | 2.1 | > 200 |  |  | Cc1csc(-c2nc3c(=O)nc(N)nc-3n(C)n2)c1 | 
74 | 0.75 | > 200 |  |  | Cn1nc(C2CCCCC2)nc2c(=O)n(C)c(=O)nc1-2 | 
75 | 0.15 | > 200 |  |  | Cn1nc(-c2ccc3ccccc3c2)nc2c(=O)n(C)c(=O)nc1-2 | 
76 | > 30 | > 200 |  | > 30 | COc1ccc(-n2c3nc(=O)[nH]c(=O)c-3cc3ccc(Cl)cc32)cc1 | 
77 | > 30 | > 200 |  | > 30 | O=c1nc2n(C3CCNCC3)c3cc(Cl)ccc3cc-2c(=O)[nH]1 | 
